Hits are enriched below; roughly 3.5% of the tested compounds scored in any of these assays.
RGS4 block = inhibitors of human RGS4; P49798; HEK293 M3R/RGS4 inducible, Fluo-4 calcium flux; active compounds read high; triggered by carbachol at its EC20; B-score at 10 µM; hit rate 0.45% among 310,000; AID 463165;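 active means B-score, a plate-corrected calcium signal, over three deviations above library mean, with baseline fluorescence within five deviations of library mean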;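 further: RGS4 expression induced by doxycycline in cells with stable M3 receptor; B-score is computed from the integrated fluorescence ratio over baseline after carbachol; higher B-score means a larger calcium signal and so more RGS4 inhibition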
Target sequence (P49798 whole entry, looked up): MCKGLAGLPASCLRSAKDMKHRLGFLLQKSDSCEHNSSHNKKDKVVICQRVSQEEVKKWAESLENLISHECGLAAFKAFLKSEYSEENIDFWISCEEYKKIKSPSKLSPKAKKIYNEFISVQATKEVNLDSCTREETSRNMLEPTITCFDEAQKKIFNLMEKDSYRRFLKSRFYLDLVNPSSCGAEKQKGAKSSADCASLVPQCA
RGS4 act = potentiators or activators of RGS4 | HEK293 M3R/inducible RGS4, carbachol calcium flux Fluo4; active compounds read low | hit rate 0.92% among 310,000 | AID 463111 | B-score at 10 µM;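 active means B-score of the integrated calcium signal more than 4 SD below the library mean, with starting fluorescence not abnormally high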;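 further: negative B-score means reduced calcium response which marks RGS4 activation or potentiation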
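Material: Inducible-RGS4 HEK293 cells carrying M3 receptor; also added: carbachol at ECmax as muscarinic agonist stimulus; incubation: compound preincubation 20 min at room temperature before agonist; signal: Fluo4-AM (2 µM) calcium-flux fluorescence, kinetic read; measure: integrated calcium ratio converted to B score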
MrgX1 PAM = allosterically activates human MrgX1 receptor signaling; B-score at 10 µM; hit rate 0.63% among 310,000; AID 588675; MrgX1-HEK293, Fluo-4 calcium flux, FDSS; active compounds read high; Q96LB2;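 active means plate-corrected calcium response at least 3 library SD above typical, normal starting fluorescence, not activating the receptor alone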;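 further: compound read alongside a low EC10 to EC30 dose of BAM8-22 agonist; peak minus trough fluorescence over baseline measured at the second addition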
Target sequence (Q96LB2 whole entry, looked up): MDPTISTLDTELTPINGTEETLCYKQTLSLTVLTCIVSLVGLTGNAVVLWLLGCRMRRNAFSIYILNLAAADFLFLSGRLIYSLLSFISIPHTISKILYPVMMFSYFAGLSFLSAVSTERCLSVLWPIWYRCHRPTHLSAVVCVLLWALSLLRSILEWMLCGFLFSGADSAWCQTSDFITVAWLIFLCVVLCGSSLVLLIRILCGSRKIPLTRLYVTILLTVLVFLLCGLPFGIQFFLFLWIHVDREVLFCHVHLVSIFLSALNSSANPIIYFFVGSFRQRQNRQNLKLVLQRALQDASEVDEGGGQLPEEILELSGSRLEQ
MrgX1 agonist = human MrgX1 receptor agonism, primary screen; hit rate 0.44% among 310,000; AID 588627; MrgX1-HEK293 cells, Fluo-4 calcium fluorescence, agonist mode; active compounds read high; B-score at 10 µM; Q96LB2;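 active means calcium response B-score plate-corrected fluorescence ratio at least 3 library SD, with starting fluorescence B-score inside 5 SD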
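Assay system: MrgX1-expressing HEK293 cells / Amount: fifteen thousand cells per well / Doses: test compound in the initial addition of three / Timing: cells plated overnight, dye loaded 0.5 h 37 °C, 0.5 h room temperature / Technique: kinetic calcium dye fluorescence, Fluo-4 NW / Control set: positive and negative controls per plate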
MrgX1 antagonist = antagonists of human MrgX1 receptor; hit rate 1.3% among 310,000; MRGX1-HEK293 calcium flux, Fluo-4, BAM8-22 antagonism; active compounds read low; B-score at 10 µM;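 active means calcium-response B-score plate-corrected more than 3 library SD below zero, starting fluorescence within 5 deviations, no agonist response on first addition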;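 further: peak minus trough fluorescence over baseline after final BAM8-22 challenge near maximal dose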
RGS4 block valid = validation of RGS4 inhibitors. shares compounds with RGS4 block. HEK293 M3R/RGS4, carbachol calcium Fluo-4 fluorescence; carbachol added at its EC20; 0 = buffer wells, 100 = carbachol control. calcium response, % at 10 µM. hit rate 65% among 1,700. AID 492999;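 active means duplicate-averaged calcium response above the buffer-only control mean plus 5 SD of those controls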;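 further: integrated fluorescence ratio F max minus min over baseline F0; higher response in RGS4-induced cells means RGS4 inhibition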
RGS4 uninduced = non-induced cell nonspecific activity of RGS4 inhibitors; shares compounds with RGS4 block; HEK293 M3R non-induced, carbachol calcium Fluo-4; submaximal (EC20) carbachol stimulus; buffer wells 0%, carbachol control wells 100%; activity (percent), % at 10 µM; hit rate 20% among 1,900; AID 493000; call rule not given here;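 further: RGS4 induction absent so cells express M3R without RGS4; higher means more calcium signal and flags a non-specific hit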
M3R basal Ca ctr = second counter-screen for RGS4 inhibitors: non-induced cells without carbachol | hit rate 22% among 1,900 | calcium response (agonist-mode artifact), % at 10 µM | AID 493001 | shares compounds with RGS4 block | HEK293 M3R/RGS4 non-induced, Fluo-4 calcium, no carbachol; normalised: buffer wells 0%, carbachol wells 100%;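 active means duplicate-averaged calcium rise in uninduced cells above buffer wells' mean plus 5 SD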
Starred values were filed as active, the others as inactive; i = inactive; / = not tested or not shown.

SMILES | RGS4 block | RGS4 act | MrgX1 PAM | MrgX1 agonist | MrgX1 antagonist | RGS4 block valid | RGS4 uninduced | M3R basal Ca ctr
O=C(O)COc1ccc(F)cc1Br | i | i | i | i | i | / | / | /
COc1ccc(NCc2nnc(SCc3ccc(Cl)cc3)n2-c2ccccc2)cc1 | 8* | i | i | i | i | 62%* | 40%* | 38%*
CCN(CC)c1ccc(/C=C(/C#N)C(=O)NC(C)C)o1 | i | i | i | i | i | / | / | /
CCn1c(C)cc(O)c(C(=O)Nc2cccc(Cl)c2)c1=O | i | i | i | i | i | / | / | /
Oc1ccc(-c2n[nH]c(C(F)(F)F)c2-c2ccccc2)c(O)c1 | 25* | i | i | i | i | 48%* | 46%* | i
CCOc1ccc(S(=O)(=O)Nc2ccc(F)cc2)c(C)c1C | i | i | i | i | i | / | / | /
C/[N+]([O-])=C\c1coc2ccccc2c1=O | i | i | i | i | i | / | / | /
Nc1c(C(=O)c2ccccc2)sc2c1c(=O)[nH]c(=O)n2-c1ccccc1 | i | i | i | i | i | / | 38%* | i
O=[N+]([O-])c1cc([N+](=O)[O-])c(Oc2c(Cl)cccc2Cl)cc1NN1CCCCC1 | i | i | i | i | i | / | / | /
BrC(=C\c1ccccc1)/C=N/Nc1nc(N2CCOCC2)nc(N2CCOCC2)n1 | i | i | i | i | i | / | / | /
Cc1ccc(NC(=O)NCc2ccccn2)c(C)c1 | i | i | i | i | i | / | / | /
COC(=O)Nc1cccn(Cc2c(Cl)cccc2Cl)c1=O | 8.4* | i | i | i | i | 6.5%* | i | i
Oc1[nH]c2ccc(Br)cc2c1N=NC(=S)Nc1ccc(F)cc1 | 7.3* | i | i | i | i | 12%* | i | i
O=C(NCCCC1CCCC1)C1CCC(=O)N(Cc2cccc(C(F)(F)F)c2)C1 (stereo not drawn) | i | i | i | i | i | / | / | /
COc1cc(OC)c(N(C)C(=O)c2cc3c(s2)-c2ccccc2S(=O)(=O)C3)cc1Cl | 17* | i | i | i | i | 28%* | 50%* | i
COc1cccc(N2CCN(C(C)C(=O)NC34CC5CC(CC(C5)C3)C4)CC2)c1 (stereo not drawn) | i | i | i | i | i | / | / | /
Cc1ccc(N(CC(=O)NCc2ccco2)C(=O)CNS(=O)(=O)c2ccc(F)cc2)c(C)c1 | i | i | i | i | i | / | / | /
Cc1cccc2sc(NNC(=O)c3ccc(S(=O)(=O)N4CCc5ccccc5C4)cc3)nc12 | i | i | i | i | i | / | i | i
CC(=O)Oc1ccc2ccccc2c1C(NC(=O)Cc1ccccc1)c1ccccc1 (stereo not drawn) | 5.5* | i | i | i | i | 14%* | 30%* | i
COc1cc(C(C[N+](=O)[O-])c2c(N)n(C)c(=O)n(C)c2=O)ccc1O (stereo not drawn) | 5.2* | i | i | i | i | 20%* | i | 8.0%*
CCOC(=O)c1ccc(N2C(=O)c3n[nH]c(-c4ccco4)c3C2c2cccc([N+](=O)[O-])c2)cc1 (stereo not drawn) | 6.7* | i | i | i | i | i | i | i
O=C(CNC(=O)c1ccc(Br)cc1)NCc1cccnc1 | i | i | i | i | i | / | / | /
S=C(NCc1ccccc1)NCc1ccccn1 | i | i | i | i | i | / | / | /
N#CC1=C(SCC(=O)NC2CC2)NC(=O)C(C#N)C12CCCCC2 (stereo not drawn) | i | i | i | i | i | / | / | /
COc1cccc(N/C(N)=N/c2nc(CSc3ccccn3)cc(=O)[nH]2)c1 | i | i | i | i | i | / | / | /
SMILES | RGS4 block | RGS4 act | MrgX1 PAM | MrgX1 agonist | MrgX1 antagonist | RGS4 block valid | RGS4 uninduced | M3R basal Ca ctr
N#Cc1c(-c2ccccc2)c(-c2ccccc2)nn(CC(=O)NNC(=O)Nc2ccc(Cl)c(Cl)c2)c1=O | 6.5* | i | i | i | i | 28%* | i | i
C#CCOc1ccc(/C=C2/C(=O)NN(c3ccc(F)cc3)C2=O)cc1OC | i | i | i | i | i | / | 30%* | i
OC(c1cc(-c2ccc(Cl)cc2)nc2ccccc12)C1CCCCN1 (stereo not drawn) | i | i | i | i | i | / | / | /
S=C(NCc1cccnc1)Nc1ccc(Oc2ccccc2)cc1 | i | i | i | i | i | / | / | /
Cc1ccccc1OCCNc1cc(N2CCCCC2)ccc1[N+](=O)[O-] | i | i | i | i | i | i | i | i
NC(=O)CC(NC(=O)Cc1ccc(Br)cc1)c1ccc(NC2CCCC2)c([N+](=O)[O-])c1 (stereo not drawn) | i | i | i | i | i | i | i | i
Cc1ccc(Cc2nnc(SCC(=O)Nc3ccccc3Cl)[nH]c2=O)cc1 | i | i | i | i | i | / | / | /
Cc1ncc(CO)c(/C=N/NC(=O)c2ccc(O)cc2)c1O | i | i | i | i | i | / | i | 8.0%*
COc1ccc(C(C[N+](=O)[O-])c2c(C)cc3ccccn23)c(OC)c1 (stereo not drawn) | 13* | i | i | 41* | i | i | i | i
COc1cc2cc(/C=C/C(=O)c3ccco3)c(Cl)nc2cc1OC | 8.1* | i | i | i | i | 16%* | i | 20%*
N#Cc1ccccc1Cn1cc(/C=C/[N+](=O)[O-])c2ccccc21 | 36* | i | i | i | i | 186%* | i | 52%*
CC(=C/c1ccccc1)/C=N/n1c(-c2ccncc2)n[nH]c1=S | 5.1* | i | i | i | i | 16%* | i | i
COc1ccc(/C(C)=N/NC(=O)c2ccccc2OCc2ccccc2)c(OC)c1 | i | i | i | i | i | / | / | /
Cc1ccccc1OCC(=O)Nc1ccccc1N1CCCCC1 | i | i | i | i | i | / | / | /
COc1ccc(OC)c(-c2csc(N(CC3CCCO3)C(=O)C3CCCCC3)n2)c1 (stereo not drawn) | 7.2* | i | i | i | i | 24%* | i | i
Cc1ccc(NCC(=O)N/N=C/c2cc(O)ccc2[N+](=O)[O-])cc1 | 5.2* | i | i | i | i | i | i | i

Compound activity deposited in PubChem by Johns Hopkins Ion Channel Center.
